Inhibition in vivo and Inhibition data for 22 molecules are collected here from ChEMBL document CHEMBL1127301, “Carbonyl-containing bisphosphonate esters as novel antiinflammatory and antiarthritic agents” (1994).

What all share (assay type): functional
The subject of experiment [1] is Mus musculus. As to the kind of experiment: Decreased wet tissue weight of DTH-GRA from mice was determined after (sc) administration of a dose of 100 mg/kg after 9 days. As to conditions: for inhibition in vivo at 100 mg/kg: Mus musculus, sc, 216 h. Summed up: (§1)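 Groups of 10 female CF-1 mice (25 g) were sensitized sc over the inguinal node with mBSA/Freund's incomplete adjuvant/dextran. Three weeks later, two 6 mm hydroxyapatite discs soaked in mBSA (30 mg/mL) were implanted sc in the dorsum. Drug was given sc in the scruff. After 9 days, granulomas were excised and wet/dry weights compared with vehicle controls as percent inhibition.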

Experiment [2] has as its system Mus musculus. As to the kind of experiment: Decreased dry tissue weight of DTH-GRA from mice was determined after (sc) administration of a dose of 10 mg/kg after 9 days. The method in brief: as §1
The test system of experiment [3] is Mus musculus. As to the kind of experiment: Decreased wet tissue weight of DTH-GRA from mice was determined after (sc) administration of a dose of 10 mg/kg after 9 days. Summed up:
as §1

Experiment [4] relates to Mus musculus. As to the kind of experiment: Compound was tested for the suppression of Antigen-Induced Arthritis in mice after 28 days, which were dosed 10 mg/kg subcutaneously. As to conditions: sc, 672 h, route subcutaneous. The method in brief:
(§2)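 mBSA-sensitized mice were boosted after 7 days and, 14 days later, challenged intraarticularly with 200 μg mBSA in saline in the left rear stifle. Drug in sterile saline was given sc in the scruff from day 0 on a 5-of-7-day regimen to day 28. H&E sagittal joint sections were graded 1–5 for inflammation, pannus, and cartilage/bone erosion; results are percent inhibition.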

For experiment [5], the system named is Mus musculus. As to the kind of experiment: Compound was tested for the suppression of Antigen-Induced Arthritis in mice after 28days, which were dosed 100 mg/kg subcutaneously;. As to conditions: sc, 672 h, route subcutaneous. Summed up: as §2
Experiment [6] relates to Mus musculus. Nature of the experiment: Compound was tested for the suppression of Antigen-Induced Arthritis in mice after 28days, at a dose of 100 mg/kg administered subcutaneously; p<0.001. As to conditions: sc, 672 h, route subcutaneous. The method in brief: as §2
Experiment [7] concerns Mus musculus. As to the kind of experiment: Compound was tested for the suppression of Antigen-Induced Arthritis in mice after 28days, which were dosed 100 mg/kg subcutaneously. The conditions noted are these: sc, 672 h, route subcutaneous. Summed up: as §2
For experiment [8], the system named is Mus musculus. As to the kind of experiment: Decreased dry tissue weight of DTH-GRA from mice was determined after (sc) administration of a dose of 100 mg/kg after 9 days. As to conditions: 216 h. Summed up:
as §1

Experiment [9] relates to Mus musculus. As to the kind of experiment: Compound was tested for the suppression of Antigen-Induced Arthritis in mice after 28days, at a dose of 100 mg/kg administered subcutaneously. As to conditions: sc, 672 h, route subcutaneous. The method in brief:
as §2

For experiment [10], the system named is Mus musculus. Nature of the experiment: Compound was tested for the suppression of Antigen-Induced Arthritis in mice after 28 days, at a dose of 50 mg/kg administered subcutaneously. As to conditions: sc, 672 h, route subcutaneous. The method in brief:
as §2

In experiment [11] the test system is Mus musculus. As to the kind of experiment: Compound was tested for the suppression of Antigen-Induced Arthritis in mice after 28 days, at a dose of 25 mg/kg administered subcutaneously. As to conditions: sc, 672 h, route subcutaneous. Summed up:
as §2

Experiment [12] relates to Mus musculus. Nature of the experiment: Compound was tested for the suppression of Antigen-Induced Arthritis in mice after 28days, at a dose of 10 mg/kg administered subcutaneously. As to conditions: sc, 672 h, route subcutaneous. The method in brief:
as §2

Experiment [13] has as its system Mus musculus. Nature of the experiment: Decreased dry tissue weight of DTH-GRA from mice was determined after (sc) administration of a dose of 100 mg/kg. Summed up: (§3)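 Groups of 10 female CF-1 mice (25 g) sensitized sc over the inguinal lymph node with mBSA emulsion (saline, Freund's incomplete adjuvant, dextran). Three weeks later, two hydroxyapatite discs (6 mm) soaked in mBSA (30 mg/mL saline) implanted sc bilaterally in the dorsum. Compound given sc in scruff of neck in saline vehicle. Granulomas excised after 9 days; wet and dry weights expressed as percent inhibition versus vehicle-dosed controls.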

Experiment [14] relates to Mus musculus. Nature of the experiment: Decreased dry tissue weight of DTH-GRA from mice was determined after (sc) administration of a dose of 200 mg/kg. Summed up: as §3
Experiment [15] deals with Mus musculus. As to the kind of experiment: Decreased dry tissue weight of DTH-GRA from mice was determined after (sc) administration of a dose of 25 mg/kg. The method in brief: as §3
The test system of experiment [16] is Mus musculus. Nature of the experiment: Decreased dry tissue weight of DTH-GRA from mice was determined after (sc) administration of a dose of 50 mg/kg. The method in brief:
as §3

Experiment [17] deals with Mus musculus. As to the kind of experiment: Decreased wet tissue weight of DTH-GRA from mice was determined after (sc) administration of a dose of 100 mg/kg. The method in brief: as §3
In experiment [18] the test system is Mus musculus. As to the kind of experiment: Decreased wet tissue weight of DTH-GRA from mice was determined after (sc) administration of a dose of 200 mg/kg. Summed up: as §3
For experiment [19], the system named is Mus musculus. As to the kind of experiment: Decreased wet tissue weight of DTH-GRA from mice was determined after (sc) administration of a dose of 25 mg/kg. Summed up:
as §3

Experiment [20] relates to Mus musculus. As to the kind of experiment: Decreased wet tissue weight of DTH-GRA from mice was determined after (sc) administration of a dose of 50 mg/kg. Summed up:
as §3

Values joined by “and” are separate entries in the source; they are usually repeats but may differ in a detail not shown here. Equal values may be shown once.

Broadly, the inhibition in vivo is the percentage by which the read-out fell short of the control. Read a low inhibition in vivo as a weak effect. Regarding `CCOP(=O)(OCC)C(CC1CCCC(c2ccccc2)C1=O)P(=O)(OCC)OCC` (centres undefined), the inhibition in vivo at 100 mg/kg with Mus musculus [1] worked out at 50%.
In the case of `CCOC(=O)C(CC(P(=O)(OCC)OCC)P(=O)(OCC)OCC)C(=O)c1ccccc1` (centres undefined), the inhibition in vivo at 100 mg/kg in the experiment with Mus musculus [1] came to 77%.
What is called Inhibition is the relative decrease from the control value, in per cent. Lower therefore signals a weak effect. Turning to `CCOP(=O)(OCC)C(CC(=O)C(=O)c1ccccc1)P(=O)(OCC)OCC`, the Inhibition is 45% and 54% and 49% and 38% and 27% with Mus musculus [2]; 56% and 49% and 43% and 28% in the experiment with Mus musculus [3]. In the experiment on Mus musculus [1], this molecule gave an inhibition in vivo at 100 mg/kg of 49%. In the experiment on Mus musculus [4], the inhibition in vivo at 10 mg/kg worked out at 12%.
As for `CCOP(=O)(OCC)C(CC(C(=O)OC)c1ccccc1O)P(=O)(OCC)OCC` (centres undefined), in the experiment with Mus musculus [1], the inhibition in vivo at 100 mg/kg turned out to be 5%.
In turn, `CCOP(=O)(OCC)C(CC1Cc2ccccc2C1=O)P(=O)(OCC)OCC` (centres undefined) gave an inhibition in vivo at 100 mg/kg in the experiment with Mus musculus [1] of 0%.
Molecule `CCOP(=O)(OCC)C(CC(C(=O)Nc1ccccc1)C(=O)c1ccccc1)P(=O)(OCC)OCC` (centres undefined) came in with an inhibition in vivo at 100 mg/kg in the experiment on Mus musculus [1] of 3%.
Turning to `CCOP(=O)(OCC)C(CC1CCCC(C)C1=O)P(=O)(OCC)OCC` (centres undefined), the inhibition in vivo at 100 mg/kg stood at 46% in the experiment on Mus musculus [5] and 25% in the experiment with Mus musculus [1].
On to `CCOP(=O)(OCC)C(CC(C#N)c1cccc2ccccc12)P(=O)(OCC)OCC` (centres undefined), for which, in the experiment on Mus musculus [1], the inhibition in vivo at 100 mg/kg came to 0%.
`CCOP(=O)(OCC)C(CC1C(=O)c2ccccc2SC1C)P(=O)(OCC)OCC` (centres undefined): the inhibition in vivo at 100 mg/kg in the experiment on Mus musculus [1] is 33%.
With `CCOP(=O)(OCC)C(CC(C(=O)OC)c1ccccc1)P(=O)(OCC)OCC` (centres undefined), the inhibition in vivo at 100 mg/kg in the experiment with Mus musculus [6] was 38%; in the experiment on Mus musculus [1] it was 8%.
Take `CCOP(=O)(OCC)C1(P(=O)(OCC)OCC)CC(C(=O)c2ccccc2)=NN1`: the inhibition in vivo at 100 mg/kg in the experiment on Mus musculus [1] was found to be 31%.
Molecule `CCOP(=O)(OCC)C(CC(C(=O)c1ccc(OC)cc1)c1ccccn1)P(=O)(OCC)OCC` (centres undefined) registered an inhibition in vivo at 100 mg/kg in the experiment with Mus musculus [1] of 34%.
`CCOP(=O)(OCC)C(C[C@H]1C(=O)c2ccccc2O[C@H]1c1ccccc1)P(=O)(OCC)OCC` displayed an inhibition in vivo at 100 mg/kg with Mus musculus [1] of 0%.
Take `CCOP(=O)(OCC)C(CC(C#N)c1cccs1)P(=O)(OCC)OCC` (centres undefined): the inhibition in vivo at 100 mg/kg with Mus musculus [1] came out at 40%.
Consider `CCOP(=O)(OCC)C(CC1Sc2ccccc2C1=O)P(=O)(OCC)OCC` (centres undefined), for which the inhibition in vivo at 100 mg/kg in the experiment with Mus musculus [1] stood at 27%.
Still for that read-out and setting: for `CCOP(=O)(OCC)C(CC1COc2ccccc2C1=O)P(=O)(OCC)OCC` (centres undefined) the value was 67%.
For the molecule `CCOP(=O)(OCC)C(CC1C(=O)c2ccccc2OC1c1ccccc1)P(=O)(OCC)OCC` (centres undefined), the inhibition in vivo at 100 mg/kg amounted to 21% with Mus musculus [7], 46% in the experiment on Mus musculus [1] and 47% in the experiment with Mus musculus [8].
Take `CCOP(=O)(OCC)C(CC1CSc2ccc(C)cc2C1=O)P(=O)(OCC)OCC` (centres undefined): the inhibition in vivo at 100 mg/kg in the experiment on Mus musculus [9] stood at 21%; in the experiment on Mus musculus [1], 28%.
In the experiment with Mus musculus [1], `CCOP(=O)(OCC)C(C[C@@H]1C(=O)c2ccccc2O[C@H]1c1ccccc1)P(=O)(OCC)OCC` gave an inhibition in vivo at 100 mg/kg of 67%.
For the molecule `CCOP(=O)(OCC)C(CC(C(=O)c1ccccc1)c1ccccc1)P(=O)(OCC)OCC` (centres undefined), the inhibition in vivo at 100 mg/kg stood at 52% in the experiment on Mus musculus [7] and 48% in the experiment on Mus musculus [1]. Besides, the Inhibition in the experiment with Mus musculus [2] is 57% and 48% and 38%; with Mus musculus [1] (100 mg/kg), 51% and 44% and 35%. For the same molecule, testing at 50 mg/kg in the experiment on Mus musculus [10] gave an inhibition in vivo of 53%. In the experiment on Mus musculus [11], the inhibition in vivo at 25 mg/kg was determined as 55%.
In the experiment on Mus musculus [12], `CCOP(=O)(OCC)C(CC(C#N)c1ccccn1)P(=O)(OCC)OCC` (centres undefined) returned an inhibition in vivo at 10 mg/kg of 2%.
Take `O=P(O)(O)C(Cl)(Cl)P(=O)(O)O` [CLODRONIC ACID]: the inhibition in vivo at 100 mg/kg worked out at 63% with Mus musculus [13], 61% in the experiment on Mus musculus [17], 45% with Mus musculus [1] and 50% in the experiment with Mus musculus [8]. In addition, the inhibition in vivo at 200 mg/kg with Mus musculus [14] stood at 59%; with Mus musculus [18], 55%. For the same molecule, the inhibition in vivo at 25 mg/kg in the experiment with Mus musculus [15] and in the experiment with Mus musculus [19] was 45% each time. The inhibition in vivo at 50 mg/kg with Mus musculus [16] stood at 47%; with Mus musculus [20], 48%.
